# pIC50: −log10 of the molar value. Activity calls are given as the source filed them. The rule behind the calls is not given here.
# Columns and labels:
# SW-620 [1] = test: Cell cycle arrest in human SW620 cells assessed as accumulation at G1 phase at 5 uM after 48 hrs by propidium iodide staining based flow cytometeric analysis (reference value: 52.7 +/- 0.9%); type: functional
# Nucleic Acid [2] = test: Binding affinity to calf thymus DNA assessed as change in melting temperature at compound to polynucleotide ratio of 0.5 by UV-VIS spectroscopic analysis; type: nucleic-acid assay; conditions: Bos taurus
# Summary of the method: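 ct-DNA alone or with compound at set r = [compound]/[polynucleotide], in cacodylate buffer pH 7.0, I = 0.05 mol dm^-3. Absorbance at 260 nm followed against temperature, ligand absorbance subtracted, curves normalized. Tm is the transition midpoint, from the first-derivative maximum or by tangent method. ΔTm = Tm(complex) − Tm(free DNA), mean of ≥2 runs, error ±0.5 °C.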
# SW-620 [3] = test: Cell cycle arrest in human SW620 cells assessed as accumulation at S phase at 1 uM after 24 hrs by propidium iodide staining based flow cytometeric analysis (reference value: 48.4 +/- 1.4%); type: functional
# MIA PaCa-2 [4] = test: Cytostatic activity against human MIAPaCa2 cells at 1 to 10 uM after 72 hrs by MTT assay; type: functional, cell-based
# Summary of the method: (§1)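 Monolayers in DMEM with 10% FBS, 2 mM L-glutamine, penicillin and streptomycin (37 °C, 5% CO2) were seeded at 3000–6000 cells/well on day 0. Five 10-fold dilutions (0.01–100 µM) were added, followed by 72-h incubation and MTT read-out. Absorbances were converted to percentage growth by the NIH formulae. Each point was run in quadruplicate in three experiments; ANOVA with Tukey test.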
# SW-620 [5] = test: Cell cycle arrest in human SW620 cells assessed as accumulation at G2/M phase at 1 uM after 24 hrs by propidium iodide staining based flow cytometeric analysis (reference value: 22.3 +/- 2.9%); type: functional
# SW-620 [6] = test: Cell cycle arrest in human SW620 cells assessed as accumulation at S phase at 10 uM after 24 hrs by propidium iodide staining based flow cytometeric analysis (reference value: 48.4 +/- 1.4%); type: functional
# MIA PaCa-2 [7] = test: Induction of apoptosis in human MIAPaCa2 cells assessed as morphological change after 24 to 48 hrs by microscopic analysis; type: functional, cell-based
# Summary of the method: (§2)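 Cells were seeded at 3 × 10^4 per well and exposed 24 h later to 1, 5 or 10 µM for 24 and 48 h. Apoptotic morphology (cell shrinkage, chromatin condensation) was scored by inverted light microscopy at 200× magnification.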
# SW-620 [8] = test: Cytostatic activity against human SW620 cells at 1 to 10 uM after 72 hrs by MTT assay; type: functional, cell-based; summary of the method: as §1
# Nucleic Acid [9] = test: Binding affinity to calf thymus DNA assessed as appearance of weak, negative induced CD band at 337 nm wavelength by circular dichroism spectroscopy; type: nucleic-acid assay; conditions: Bos taurus
# Summary of the method: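 CD spectra of ct-DNA (1.0 × 10^-5 mol dm^-3, as phosphate) titrated with compound at 25 °C. Sodium cacodylate buffer pH 7.0, I = 0.05 mol dm^-3, 1 cm quartz cuvette. DNA band (~274–275 nm) and induced bands above 300 nm followed versus r = [compound]/[ct-DNA].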
# MIA PaCa-2 [10] = test: Cell cycle arrest in human MIAPaCa2 cells assessed as accumulation at subG1 phase at 5 uM after 48 hrs by propidium iodide staining based flow cytometeric analysis (reference value: 46.8 +/- 0.7%); type: functional
# MIA PaCa-2 [11] = test: Cell cycle arrest in human MIAPaCa2 cells assessed as accumulation at S phase at 5 uM after 48 hrs by propidium iodide staining based flow cytometeric analysis (reference value: 20.5 +/- 0.2%); type: functional
# Nucleic Acid [12] = test: Binding affinity to calf thymus DNA assessed as hypochromic changes at 364 nm wavelength by UV-Vis spectrophotometric titrations; type: nucleic-acid assay; conditions: Bos taurus
# Summary of the method: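 UV/Vis titration: aliquots of ct-DNA (concentration as phosphate) added to compound solution in sodium cacodylate buffer pH 7.0, I = 0.05 mol dm^-3, 1 cm quartz cuvettes. Hypochromism followed at band maxima. Compound absorbance linear up to 2.0 × 10^-5 mol dm^-3. Binding data fitted by the Scatchard equation.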
# Nucleic Acid [13] = test: Binding affinity to calf thymus DNA assessed as UV/Vis spectral change at compound to DNA ratio of 0.44 by UV/Vis titrations; conditions: Bos taurus
# MIA PaCa-2 [14] = test: Cell cycle arrest in human MIAPaCa2 cells assessed as accumulation at G1 phase at 5 uM after 24 hrs by propidium iodide staining based flow cytometeric analysis (reference value: 51.2 +/- 2.7%); type: functional
# SW-620 [15] = test: Induction of apoptosis in human SW620 cells assessed as morphological changes after 24 to 48 hrs by microscopic analysis; type: functional, cell-based; summary of the method: as §2
# MIA PaCa-2 [16] = test: Cell cycle arrest in human MIAPaCa2 cells assessed as accumulation at S phase at 1 uM after 24 hrs by propidium iodide staining based flow cytometeric analysis (reference value: 29.2 +/- 4.2%); type: functional
# MIA PaCa-2 [17] = test: Cell cycle arrest in human MIAPaCa2 cells assessed as accumulation at G2/M phase at 1 uM after 48 hrs by propidium iodide staining based flow cytometeric analysis (reference value: 14.3 +/- 1.8%); type: functional
# MIA PaCa-2 [18] = test: Cell cycle arrest in human MIAPaCa2 cells assessed as accumulation at G2/M phase at 10 uM after 48 hrs by propidium iodide staining based flow cytometeric analysis (reference value: 14.3 +/- 1.8%); type: functional
# SW-620 [19] = test: Cell cycle arrest in human SW620 cells assessed as accumulation at subG1 phase at 5 uM after 24 hrs by propidium iodide staining based flow cytometeric analysis (reference value: 18 +/- 1%); type: functional
# Summary of the method: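 Cells seeded at 3 × 10^4 per well and treated 24 h later with 1, 5 or 10 µM for 24 and 48 h. Adherent and floating cells were pooled, washed in PBS and fixed in 70% ethanol. They were then stained with propidium iodide 10 µg/mL plus RNase A 0.2 µg/mL. Flow cytometry counted 10000 events; each point was run in triplicate; significance was taken at p < 0.05.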
# MIA PaCa-2 [20] = test: Cell cycle arrest in human MIAPaCa2 cells assessed as accumulation at subG1 phase at 1 uM after 48 hrs by propidium iodide staining based flow cytometeric analysis (reference value: 46.8 +/- 0.7%); type: functional
# SK-BR-3 = test: Antiproliferative activity against human SKBR3 cells after 72 hrs by MTT assay; type: functional, cell-based; conditions: Homo sapiens, SK-BR-3, 72 h
# Summary of the method: (§3)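 Monolayer cells in DMEM with 10% FBS, 2 mM L-glutamine, penicillin and streptomycin at 37 °C, 5% CO2. Seeded at 3000-6000 cells/well by doubling time on day 0. Five 10-fold dilutions (0.01–100 µM) were added and incubated 72 h. MTT read-out, converted to percentage growth. IC50 by linear regression between bracketing concentrations. Quadruplicate points, three independent experiments, ANOVA/Tukey p<0.05.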
# MIA PaCa-2 [21] = test: Cell cycle arrest in human MIAPaCa2 cells assessed as accumulation at S phase at 10 uM after 24 hrs by propidium iodide staining based flow cytometeric analysis (reference value: 29.2 +/- 4.2%); type: functional
# MIA PaCa-2 [22] = test: Cell cycle arrest in human MIAPaCa2 cells assessed as accumulation at subG1 phase at 5 uM after 24 hrs by propidium iodide staining based flow cytometeric analysis (reference value: 48.7 +/- 0.7%); type: functional
# WI-38 = test: Antiproliferative activity against human WI38 cells at 0.1 to 10 uM after 72 hrs by MTT assay; type: cell-based; conditions: wi-38, 72 h; summary of the method: as §3
smiles,measurement,setting,value
Cl.c1cnc2nc3ccc4ccc(C5=NCCN5)cc4n3c2c1,Activity,SW-620 [1],90.9%
same,ΔTm,Nucleic Acid [2],8.4 °C
same,Activity,SW-620 [3],27.2%
same,Activity,MIA PaCa-2 [4],Active
same,Activity,SW-620 [5],18.5%
same,Activity,SW-620 [6],47.3%
same,Activity,MIA PaCa-2 [7],Dose-dependent effect
same,Activity,SW-620 [8],Active
same,Activity,Nucleic Acid [9],Active
same,Activity,MIA PaCa-2 [10],56.6%
same,Activity,MIA PaCa-2 [11],36.8%
same,Activity,Nucleic Acid [12],35%
same,log Ks,Nucleic Acid [13],5.4
same,Activity,MIA PaCa-2 [14],22.4%
same,Activity,SW-620 [15],Dose-dependent effect
same,Activity,MIA PaCa-2 [16],37.4%
same,Activity,MIA PaCa-2 [17],23%
same,Activity,MIA PaCa-2 [18],16.9%
same,Activity,SW-620 [19],24.4%
same,Activity,MIA PaCa-2 [20],33.8%
same,pIC50,SK-BR-3,5.66
same,Activity,MIA PaCa-2 [21],29.3%
same,Activity,MIA PaCa-2 [22],53.4%
same,Activity,WI-38,Toxic
